Measured values from ChEMBL document CHEMBL1144660, “Docking and hydropathic scoring of polysubstituted pyrrole compounds with antitubulin activity” (Bioorg Med Chem, 2008).

Legend:
[1] = Inhibition of tubulin polymerization in rat A10 cells after 18 hrs by indirect immunofluorescence technique; format: cell-based
Procedure, shortened: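 A-10 cells were exposed to a range of concentrations for 18 hr, fixed, and stained with a β-tubulin antibody for microtubules and with DAPI for DNA. Percent microtubule loss was scored visually at each concentration, averaged over 3 independent experiments, and plotted against concentration to calculate EC50.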

MDA-MB-435 = test: Antiproliferative activity against human MDA-MB-435 cells after 48 hrs by SRB assay; format: functional, cell-based; conditions: MDA-MB-435, 48 h

| EC50 [1] | IC50 (MDA-MB-435; read-out: IC50) | IC50 (MDA-MB-435; read-out: Log IC50 (converted)) | Compound |
| --- | --- | --- | --- |
| 2.4 µM | 0.278 µM | 0.282 µM | CCOC(=O)c1[nH]c(Br)c(-c2cccc(OC)c2)c1Br |
| > 50 µM | > 10 µM | 100 µM | CCOC(=O)c1[nH]cc(-c2ccc(OC)cc2)c1-c1ccc(OC)cc1 |
| 7.1 µM | 1.1 µM | 1.12 µM | CCOC(=O)c1[nH]c(Br)c(-c2cc(OC)c(OC)cc2Br)c1Br |
| > 50 µM | 0.312 µM | 0.309 µM | CCOC(=O)c1[nH]c(Br)c(-c2ccc(Br)cc2)c1Br |
| > 50 µM | 4.2 µM | 4.27 µM | CCOC(=O)c1[nH]c(C(=O)c2ccc(OC)cc2)c(-c2ccc(OC)cc2)c1-c1ccc(OC)cc1 |
| > 50 µM | 2.2 µM | 2 µM | CCOC(=O)c1[nH]c(Br)c(-c2ccc(C)cc2)c1Br |
| > 50 µM | 10 µM | 10 µM | CCOC(=O)c1c[nH]c(C(=O)c2ccc(OC)cc2)c1-c1ccc(OC)cc1 |
| > 50 µM | 0.919 µM | 0.912 µM | CCOC(=O)c1[nH]c(Br)c(-c2ccc(Cl)cc2)c1Br |
| > 50 µM | 10 µM | 10 µM | CCOC(=O)c1[nH]c(Br)c(-c2ccccc2)c1Br |
| 5.1 µM | 0.361 µM | 0.363 µM | CCOC(=O)c1[nH]c(Br)c(-c2ccc(OC)cc2)c1Br |
| > 50 µM | 2.6 µM | 2.63 µM | CCOC(=O)c1cc(-c2ccc(OC)cc2)c(C(=O)c2ccc(OC)cc2)[nH]1 |
| 7.5 µM | 1.4 µM | 1.41 µM | CCOC(=O)c1[nH]c(Br)c(-c2ccc3ccccc3c2)c1Br |
| > 50 µM | 5 µM | 5.01 µM | CCOC(=O)c1cc(-c2ccc(OC)cc2)c(Cl)[nH]1 |
| > 50 µM | 13 µM | 12.9 µM | CCOC(=O)c1[nH]c(Br)c(-c2cc(OC)c(OC)c(OC)c2)c1Br |
| – | – | 0.0182 µM | CCOC(=O)c1[nH]c(Br)c(-c2ccc(OC)c(OC)c2)c1Br |
| > 50 µM | 10 µM | 10 µM | COC(=O)c1c(-c2ccc(OC)c(OC)c2)c(-c2ccc(OC)c(OC)c2)cn1CCc1ccc(OC)c(OC)c1 |
| > 50 µM | 1.9 µM | 1.91 µM | CCOC(=O)c1[nH]c(C(=O)c2ccc(OC)cc2)c(-c2ccc(OC)cc2)c1Br |
| > 50 µM | > 20 µM | 200 µM | COc1ccc(C(=O)c2[nH]c(C(=O)c3ccc(OC)cc3)c(-c3ccc(OC)cc3)c2-c2ccc(OC)cc2)cc1 |

| Compound | EC50 [1] | IC50 (MDA-MB-435; read-out: IC50) | IC50 (MDA-MB-435; read-out: Log IC50 (converted)) |
| --- | --- | --- | --- |
| COc1cc2c(c(OC)c1OC)-c1ccc(OC)c(=O)cc1C(NC(=O)CS)CC2 (centres undefined) | – | 2 µM | 2 µM |
